KCNK3 inh: human KCNK3 channel inhibition, primary screen; AID 602410; B-score at 10 µM; 340,000 tested, 0.84% active; CHO-KCNK3 thallium flux, FluxOR fluorescence; stronger effect = lower value; O14649;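 active means B-score under library mean minus 4 SD, starting fluorescence ratio at most library mean plus 5 SD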;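 further: more negative B-score means stronger inhibition of thallium flux through KCNK3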
Kir21 block: blocks the mouse Kir2.1 inward-rectifier potassium channel; 310,000 tested, 0.85% active; P35561; HEK293-Kir2.1, FluxOR thallium flux fluorescence; stronger effect = lower value; B-score at 10 µM;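 active means fluorescence ratio B-score at or below minus 3 SD of library scores, with starting-brightness B-score within 2 SD, cut at about -4.2 in these data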;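 further: channel flux triggered by added potassium and thallium sulfate stimulus; B-score of peak minus minimum fluorescence over baseline after thallium stimulus; more negative B-score means stronger Kir2.1 block with less thallium influx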
KCNQ1 pot: potentiators or activators of human KCNQ1 potassium channel; P51787; CHO-K1 KCNQ1, thallium flux FluxOR fluorescence; stronger effect = higher value; B-score at 10 µM; 310,000 tested, 0.35% active; AID 2648;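 active means fluorescence ratio B-score, a plate-corrected score, at least three library SD, with initial intensity B-score within 5 SD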
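Material: CHO-K1 cells stably expressing KCNQ1. Medium: assay buffer for compound exposure, DMSO matched across wells. Reagent: K+/Tl+ depolarizing stimulus. Compound dosing: single-concentration screen. Times: 37 °C overnight plating, 90-min dark dye load, 20-min compound pretreatment. Technique: FluxOR Tl+ flux fluorescence.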
KCNK9 block: human KCNK9 channel inhibition. Q9NPC2. HEK293 KCNK9, FluxOR thallium flux fluorescence; stronger effect = lower value. B-score at 10 µM. 310,000 tested, 1.2% active. AID 488922;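 active means ratio B-score over 3 SD below the library mean, with starting fluorescence within 5 SD of its mean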;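 further: negative B-score means less thallium flux so channel inhibition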
hERG rescue: hERG (human) protection from proarrhythmic block; activation (rescue from dofetilide block), less the hit threshold, % at 10 µM; 310,000 tested, 0.51% active; Q12809; CHO-hERG, FluxOR thallium flux, dofetilide IC70 present; AID 1511;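 active means activation above the mean of controls blocked by dofetilide plus 5 SD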;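 further: thallium influx through hERG after potassium depolarization seen as dye fluorescence rise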
KCNQ1 inh: inhibitors of human KCNQ1 potassium channel | B-score at 10 µM | P51787 | AID 2642 | CHO-K1 KCNQ1, FluxOR thallium flux fluorescence; stronger effect = higher value | 310,000 tested, 1.3% active;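 active means compounds whose thallium flux B-score, printed positive for inhibition, exceeds three library SD while starting fluorescence stays within three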;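 further: channel opened by potassium depolarization with thallium stimulus after 20 min compound exposure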
KCNK9 inh conf: human KCNK9 inhibitor confirmation; inhibition, % at 10 µM; 4,900 tested, 43% active; AID 492992; shares compounds with KCNK9 block; HEK293 KCNK9 cells, FluxOR thallium flux fluorescence;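 active means thallium signal inhibited by more than 5 SD of the compound-free buffer control wells, on both duplicate plates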;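 further: 0% = assay buffer control wells without compound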
Kir21 sel: tests whether KCNK9 modulators also affect mouse Kir2.1 | inhibition, % at 10 µM | shares compounds with KCNK9 block | 4,900 tested, 4% active | Kir2.1 cells, FluxOR thallium flux fluorescence;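 active means thallium signal drop more than 5 SD beyond the mean of the no-compound control wells, seen in both duplicate plates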;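 further: signal is fluorescence rise after thallium addition divided by baseline fluorescence; plate controls were assay buffer only for no effect and full block by chlorpromazine control for full effect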
KCNK9 uninduced: second check of KCNK9 modulator effects in non-induced HEK293 cells | 4,900 tested, 40% active | shares compounds with KCNK9 block | FluxOR thallium flux | AID 492997 | inhibition, % at 10 µM;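 active means thallium signal drop beyond 5 SD of the untreated control mean, on both duplicate plates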;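 further: plate controls were buffer only IC0 wells for no effect and SID17386958 at its maximal inhibitory level for full effect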
KCNK3 confirm: human KCNK3 channel inhibition, confirmation assay; shares compounds with KCNK3 inh; CHO-KCNK3 thallium flux, FluxOR fluorescence; 0% buffer, 100% carvedilol maximal block; ratio percent of control, % at 10 µM; 2,400 tested, 99% active; AID 651638;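 active means ratio percent of control, averaged over triplicates, above buffer control mean plus 5 SD, cut at about 64% in these data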;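 further: ratio is the fluorescence rise from min to max over baseline after thallium stimulus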
KCNK3 uninduced: activity in cells without induced KCNK3 expression; shares compounds with KCNK3 inh; non-induced KCNK3 parental cells, FluxOR thallium flux; stronger effect = lower value; thallium flux ratio (lower = more inhibition) at 10 µM; 2,400 tested, 40% active; AID 651747;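 active means thallium flux ratio, averaged over three wells, more than 5 SD below the buffer control mean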;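 further: host cells are CHO cells without KCNK3 induction; ratio is peak minus trough fluorescence over baseline then normalized to buffer controls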
The depositor's hits bear a star; i = inactive; nt = not tested or not shown; ! = repeats disagree. A selection: hits, their analogues and other compounds. The true share with any hit is near 3.7%.

SMILES	KCNK3 inh	Kir21 block	KCNQ1 pot	KCNK9 block	hERG rescue	KCNQ1 inh	KCNK9 inh conf	Kir21 sel	KCNK9 uninduced	KCNK3 confirm	KCNK3 uninduced
CC(C)(C)OC(=O)N[C@@H](C(=O)OC(C)(C)C)c1ccc2ccccc2c1	i	nt	nt	nt	nt	nt	nt	nt	nt	nt	nt
Cc1ccccc1C(=O)N1CCC(C(=O)NC(C)c2ccc(-n3ccnc3)cc2)CC1 (stereo not drawn)	i	0.96	i	i	-13	i	nt	nt	nt	nt	nt
CC(C)Cn1c(N)c(C(=O)CSc2nnc(C3CC3)n2C2CC2)c(=O)n(C)c1=O	i	nt	nt	nt	nt	nt	nt	nt	nt	nt	nt
Cc1cc(C)cc(C(=O)NC(=S)Nc2ccc(Cc3ccncc3)cc2)c1	-10*	-3	i	i	-10	i	i	i	i	98*	i
COc1ccccc1NC(=O)C(C)OC(=O)CCSc1ccc(F)cc1 (stereo not drawn)	i	-0.43	i	-16*	-9	i	62%*	i	30%*	120*	i
Cn1c2ccccc2c(=O)c2c(=O)n(-c3ccccc3)c(-c3ccc(C(C)(C)C)cc3)nc21	-8.9*	1.2	i	-12*	-11	i	34%*	i	i	130*	0.099*
C/C=C(/C)C(=O)OC1c2c(ccc3ccc(=O)oc23)OC(C)(C)C1OC(=O)/C(C)=C\C (stereo not drawn)	-9.1*	-0.84	i	-13*	-8	i	59%*	i	35%*	126*	0.14*
CCOc1ncccc1C(=O)Nc1cccc(-c2nc3cccnc3s2)c1	-9.6*	0.05	i	-10*	-11	i	i	i	i	101*	i
COC(=O)/C(=C\C=C\c1ccccc1)NC(=O)c1ccccc1	i	-1.6	i	i	-6	i	nt	nt	nt	nt	nt
Cc1ccc2c(CN(C)Cc3ccc(Cl)cc3)cc(=O)oc2c1	-16*	0.8	i	-11*	-9	i	38%*	i	44%*	94*	i
COc1cc(Cl)ccc1OCc1cc(C(=O)N2C[C@]3(C)C[C@H]2CC(C)(C)C3)no1	i	-1.6	i	i	-11	i	i	i	i	nt	nt
Cc1ccc2c(c1)N(CC(=O)NCCCN1CCN(C)CC1)C(=O)CO2	i	0.28	i	i	-5	i	nt	nt	nt	nt	nt
COc1cccc(CNCC(O)(c2ccc(Cl)cc2)c2ccc(Cl)cc2)c1	i	-0.38	i	-13*	-29	7*	i	i	38%*	139*	0.15*
CCn1cc(Br)c(C(=O)Nc2ccc(C(=O)OC(C)C)cc2)n1	-9.7*	0.43	i	-11*	-5	i	41%*	i	26%*	99*	i
O=C(O)/C=C/c1cn(-c2ccccc2)nc1-c1cccc([N+](=O)[O-])c1	i	0.84	i	i	-5	i	nt	nt	nt	nt	nt
CN(c1ccccc1)S(=O)(=O)c1cccc2ccccc12	-10*	-3	i	-9*	-6	i	39%*	i	30%*	113*	i
CSCCC(NC(=O)CCNC(=O)c1ccccc1Cl)c1nc2ccccc2[nH]1 (stereo not drawn)	i	nt	nt	nt	nt	nt	nt	nt	nt	nt	nt
CCOc1ccccc1NC(=O)c1ccc2ccccc2c1	-9.7*	0.52	i	-11*	-8	i	64%*	i	32%*	113*	i
COc1ccc(OC)c(NC(=O)c2cccc(NC(=O)c3ccccc3)c2)c1	-11*	3.9	i	-9*	-5	i	47%*	i	i	102*	i
Cc1nc2nc(C)c(NS(=O)(=O)c3ccc(Cl)cc3)c(=O)n2[nH]1	i	0.9	i	i	-6	i	nt	nt	nt	nt	nt
COCc1ccc(C(=O)N2CCCC(C(=O)c3cccc(C(F)(F)F)c3)C2)o1 (stereo not drawn)	i	1.7	i	i	-11	i	nt	nt	nt	nt	nt
N#C/C(=C(/O)CCl)c1nc(-c2ccccc2)cs1	i	-0.01	i	i	-14	i	nt	nt	nt	nt	nt
COc1ccccc1NC(=O)C1CCN(C(=O)C2CC(=O)N(c3ccc(C)cc3)C2)CC1 (stereo not drawn)	i	1.1	i	i	-3	i	nt	nt	nt	nt	nt
CCCCCCCCCCOC(=O)Cn1c(COc2cccc(C)c2)[n+](C)c2ccccc21	-10*	-13*	i	-14*	-13	i	64%*	64%*	i	100*	i
N#Cc1c(-c2ccccc2)nc(SCC(=O)NC2CCCCC2)[nH]c1=O	i	0.92	i	i	-10	i	nt	nt	nt	nt	nt
SMILES	KCNK3 inh	Kir21 block	KCNQ1 pot	KCNK9 block	hERG rescue	KCNQ1 inh	KCNK9 inh conf	Kir21 sel	KCNK9 uninduced	KCNK3 confirm	KCNK3 uninduced
O=C(NNC(=S)Nc1ccc(Cl)cc1Cl)c1ccc(N2CCOCC2)c([N+](=O)[O-])c1	i	0	i	i	-10	6*	i	i	i	nt	nt
CC(C(=O)OCC(=O)c1cccc([N+](=O)[O-])c1)N1C(=O)C2C3C=CC(C3)C2C1=O (stereo not drawn)	i	-0.03	i	i	-7	i	nt	nt	nt	nt	nt
COc1ccc(-n2c(C)cc(C(=O)Cn3nc(C(=O)O)c4ccccc4c3=O)c2C)cc1	i	0.16	i	i	-7	i	i	i	i	nt	nt
CCOC(=O)N1CCC(n2c(SCC(=O)NCc3ccccc3)nc3ccccc3c2=O)CC1	i	-1.3	i	i	-15	i	nt	nt	nt	nt	nt
C/C(=N/OC(=O)C1CC12CCC2)c1ccc(Br)cc1 (stereo not drawn)	i	0.41	i	i	-10	i	i	i	i	nt	nt
COC(=O)c1ccc(CSc2nc3ccccc3c(=O)n2Cc2ccco2)o1	-11*	1	i	-12*	-11	i	i	i	38%*	118*	i
O=C(Nc1ccccc1)c1sc2cc(C(F)(F)F)cnc2c1-c1cccs1	-9*	0.56	i	-9*	-8	i	40%*	i	34%*	112*	i

Compound activity as filed in PubChem BioAssay.
